Test results: ChEMBL document CHEMBL4316604, “Discovery of Isaindigotone Derivatives as Novel Bloom's Syndrome Protein (BLM) Helicase Inhibitors That Disrupt the BLM/DNA Interactions and Regulate the Homologous Recombination Repair” (J Med Chem, 2019)
Calls of active or inactive are those of the source. No cut-off for these calls is given here.

Assays:
[1] = target: T1, RecQ-like DNA helicase BLM (Homo sapiens, UniProt P54132); assay: Inhibition of His-tagged BLM (unknown origin) expressed in Escherichia coli BL21 (DE3) assessed as reduction in BLM helicase unwinding activity at 50 uM using 5'-biotin labeled forked-DNA as substrate after 1 hr by PAGE analysis
Summary of the method: (§1)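 BLM642-1296 (His-tagged, E. coli BL21(DE3)) preincubated with ligand (1.0, 10, 50 μM; ≤1% DMSO) for 1 h at 4 °C. Reaction: 8 nM annealed 5′-biotin duplex forked DNA, 32 nM BLM, 2 mM ATP, 0.1% BSA, 1 h.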

[2] = target: T1, RecQ-like DNA helicase BLM; assay: Inhibition of His-tagged BLM (unknown origin) expressed in Escherichia coli BL21 (DE3) assessed as reduction in BLM helicase unwinding activity at 10 uM using 5'-biotin labeled forked-DNA as substrate after 1 hr by PAGE analysis; summary of the method: as §1
[3] = target: T1, RecQ-like DNA helicase BLM; assay: Inhibition of His-tagged BLM (unknown origin) expressed in Escherichia coli BL21 (DE3) assessed as reduction in BLM helicase unwinding activity at 1 uM using 5'-biotin labeled forked-DNA as substrate after 1 hr by PAGE analysis; summary of the method: as §1
[4] = target: T1, RecQ-like DNA helicase BLM; assay: Inhibition of BLM in human HCT116 cells assessed as induction of HRR up-regulation after 24 hrs by GFP-based flow cytometry; assay type: cell-based
Summary of the method: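 HCT116 cells (2×10^5) co-transfected with DR-GFP HRR reporter and I-SceI plasmid; 24 h later treated with 0–2 μM ligand (reference 0–50 μM); BLM siRNA knockdown where stated. GFP-positive cells counted by flow cytometry and normalised to untreated; triplicate, mean ± SD.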

[5] = target: T1, RecQ-like DNA helicase BLM; conditions: 50 uM

T1 sequence (P54132 whole entry): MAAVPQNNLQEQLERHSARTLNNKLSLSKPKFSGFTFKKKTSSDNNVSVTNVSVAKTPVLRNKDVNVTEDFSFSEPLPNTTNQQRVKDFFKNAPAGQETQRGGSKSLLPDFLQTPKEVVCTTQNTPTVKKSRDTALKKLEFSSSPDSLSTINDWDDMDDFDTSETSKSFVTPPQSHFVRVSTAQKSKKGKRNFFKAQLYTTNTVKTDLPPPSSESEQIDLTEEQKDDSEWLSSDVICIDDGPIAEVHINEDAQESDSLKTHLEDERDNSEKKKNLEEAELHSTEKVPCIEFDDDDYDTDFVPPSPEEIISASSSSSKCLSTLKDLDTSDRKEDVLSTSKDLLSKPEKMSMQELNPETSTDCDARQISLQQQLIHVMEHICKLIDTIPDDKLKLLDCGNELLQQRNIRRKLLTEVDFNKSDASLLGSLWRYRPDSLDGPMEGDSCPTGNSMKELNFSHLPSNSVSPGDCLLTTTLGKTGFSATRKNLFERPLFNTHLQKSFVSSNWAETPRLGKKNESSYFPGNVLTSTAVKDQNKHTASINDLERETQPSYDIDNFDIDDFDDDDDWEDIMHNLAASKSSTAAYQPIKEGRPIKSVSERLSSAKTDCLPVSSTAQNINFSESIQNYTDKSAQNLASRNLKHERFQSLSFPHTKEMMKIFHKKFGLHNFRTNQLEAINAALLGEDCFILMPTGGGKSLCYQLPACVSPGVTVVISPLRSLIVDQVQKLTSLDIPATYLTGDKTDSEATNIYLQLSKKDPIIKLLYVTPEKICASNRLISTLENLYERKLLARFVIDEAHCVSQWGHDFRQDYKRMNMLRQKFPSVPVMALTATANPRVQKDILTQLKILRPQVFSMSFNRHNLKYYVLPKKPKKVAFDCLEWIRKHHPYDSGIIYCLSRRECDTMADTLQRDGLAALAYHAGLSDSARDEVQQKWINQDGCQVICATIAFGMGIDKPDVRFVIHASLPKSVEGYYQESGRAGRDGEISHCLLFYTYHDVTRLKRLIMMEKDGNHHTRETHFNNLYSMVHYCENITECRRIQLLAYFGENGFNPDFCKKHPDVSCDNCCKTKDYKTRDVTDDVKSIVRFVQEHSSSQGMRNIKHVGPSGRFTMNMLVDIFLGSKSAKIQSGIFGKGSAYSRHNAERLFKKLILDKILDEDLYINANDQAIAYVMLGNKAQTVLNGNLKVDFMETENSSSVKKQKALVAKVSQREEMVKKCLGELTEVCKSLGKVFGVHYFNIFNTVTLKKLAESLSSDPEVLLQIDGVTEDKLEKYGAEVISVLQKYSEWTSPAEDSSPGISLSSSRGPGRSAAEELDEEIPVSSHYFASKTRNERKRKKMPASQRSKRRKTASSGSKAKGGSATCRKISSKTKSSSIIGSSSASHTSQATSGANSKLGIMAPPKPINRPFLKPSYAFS

| inhibition [1] | inhibition [2] | inhibition [3] | EC [4] [µM] | inhibition [5] | Structure (SMILES) |
| --- | --- | --- | --- | --- | --- |
| Active | Active | Active | 50 | inactive | O=C(Nc1ccc(F)c(C(F)(F)F)c1)Nc1nnc(-c2ccncc2)s1 |
| Active | Active | Active | – | – | CCN(CC)CCCNc1cc2nc3n(c(=O)c2cc1F)CC/C3=C\c1ccc(CC(C)C)cc1 |
| Active | Active | Active | – | – | CCN(CC)CCCNc1cc2nc3n(c(=O)c2cc1F)CC/C3=C\c1ccc(C(C)(C)C)cc1 |
| Active | Active | Active | – | – | CCN(CC)CCCNc1cc2nc3n(c(=O)c2cc1F)CC/C3=C\c1ccc(C(F)(F)F)cc1 |
